Blank lines part the entries; values can stand above or below the compound they belong to. Activity calls are given as the source filed them. The calls are words filed in the database; no cut-off is given here.
Legend:
Cortex [1] = assay: Binding affinity to amyloid beta plaque in APP/PS1 Alzheimer's disease mouse brain cortex at 4 MBq after 45 mins postinjection by immunohistochemistry analysis relative to control; type: functional, organism-based; set-up: dose or concentration left out as unconfirmed; details: tested as the 3H-labelled form
Brain [2] = assay: Drug uptake in Balb-C mouse brain at 4 to 6 MBq, iv after 30 mins by gamma counting relative to [11C]Pittsburgh compound B; type: ADME, organism-based; details: in vivo, 0.5 h
Summary of the method: (§1)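 Male Balb-C mice received tracer or [11C] reference. Brain uptake was measured at 5 and 30 min pi and reported as mean ± SD, n ≥ 4.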

Brain [3] = assay: Drug uptake in Balb-C mouse brain at 4 to 6 MBq, iv after 5 mins by gamma counting relative to [11C]Pittsburgh compound B; type: ADME, organism-based; details: in vivo; summary of the method: as §1
Brain [4] = assay: Ratio of drug uptake in Alzheimer's disease patient brain to healthy human brain; type: ADME, tissue-based; details: in vivo
Cortex [5] = assay: Binding affinity to amyloid beta plaque in APP/PS1 Alzheimer's disease mouse brain cortex at 13.5 MBq after 45 mins postinjection by immunohistochemistry analysis relative to control; type: functional, organism-based; set-up: dose or concentration left out as unconfirmed; details: tested as the 18F-labelled form
Cortex [6] = assay: Drug uptake in APP/PS1 Alzheimer's disease mouse brain cortex at 4 MBq at 45 mins postinjection by uPET/CT analysis relative to control; type: ADME, organism-based; details: in vivo, 0.75 h
Summary of the method: (§2)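 Multimodal study of one 25-month-old APP/PS1 Tg mouse, with a 28-month-old control. Tail-vein coinjection of 18F tracer plus [3H]-reference: 13.5 + 4.0 MBq (Tg) or 10.0 + 3.7 MBq (control). Mice underwent µPET/CT for 45 min in list mode and were killed at 45 min. Ex vivo work included regional brain biodistribution and dual-label (3H/18F) digital autoradiography on 12 µm axial sections.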

Cortex [7] = assay: Drug uptake in APP/PS1 Alzheimer's disease mouse brain cortex at 4 MBq at 45 mins postinjection by dual label autoradiography relative to control; type: ADME, organism-based; details: in vivo, 0.75 h; summary of the method: as §2
[8] = Metabolic stability in Balb-C mouse brain at 21 to 32 MBq, iv after 10 mins by gamma counting; type: ADME, organism-based; details: read-out: Stability
Summary of the method: (§3)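 Balb-C mice were sampled for blood and brain tissue at 10 and 30 min pi. Radioactivity speciation is given as % intact tracer.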

[9] = target: T1, Amyloid-beta precursor protein (Homo sapiens, UniProt P05067); assay: Displacement of [3H]Pittsburgh compound B from human Abeta1-40 after 3 hrs by liquid scintillation counting
T1 sequence (P05067 whole entry): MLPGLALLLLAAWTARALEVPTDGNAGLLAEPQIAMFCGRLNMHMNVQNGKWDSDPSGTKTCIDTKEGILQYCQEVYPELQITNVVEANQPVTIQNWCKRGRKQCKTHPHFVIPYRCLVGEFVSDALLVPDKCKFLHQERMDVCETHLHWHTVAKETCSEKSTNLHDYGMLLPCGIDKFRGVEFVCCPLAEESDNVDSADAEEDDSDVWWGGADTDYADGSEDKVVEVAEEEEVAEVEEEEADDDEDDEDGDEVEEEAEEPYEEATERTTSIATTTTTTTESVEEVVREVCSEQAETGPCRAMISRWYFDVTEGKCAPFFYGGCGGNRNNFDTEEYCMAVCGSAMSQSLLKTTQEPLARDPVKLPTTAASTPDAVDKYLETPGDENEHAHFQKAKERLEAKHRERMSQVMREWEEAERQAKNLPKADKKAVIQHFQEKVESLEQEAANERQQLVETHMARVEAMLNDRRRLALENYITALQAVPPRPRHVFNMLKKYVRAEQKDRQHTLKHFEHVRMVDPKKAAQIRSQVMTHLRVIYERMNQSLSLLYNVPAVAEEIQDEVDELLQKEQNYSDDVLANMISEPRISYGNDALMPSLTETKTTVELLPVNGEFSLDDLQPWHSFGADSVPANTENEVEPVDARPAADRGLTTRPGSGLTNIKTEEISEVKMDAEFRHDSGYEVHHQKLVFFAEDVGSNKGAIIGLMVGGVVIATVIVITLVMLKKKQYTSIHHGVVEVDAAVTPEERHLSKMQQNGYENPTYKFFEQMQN

[10] = Metabolic stability in Balb-C mouse brain at 21 to 32 MBq, iv after 30 mins by gamma counting; type: ADME, organism-based; details: read-out: Stability; summary of the method: as §3
[11] = target: T1, Amyloid-beta precursor protein; assay: Displacement of [3H]Pittsburgh compound B from human Abeta1-42 after 3 hrs by liquid scintillation counting
Cortex [12] = assay: Drug uptake in APP/PS1 Alzheimer's disease mouse brain cortex at 13.5 MBq at 45 mins postinjection by dual label autoradiography relative to control; type: ADME, organism-based; details: in vivo, 0.75 h; summary of the method: as §2
Brain [13] = assay: Drug uptake in APP/PS1 Alzheimer's disease mouse brain cortex at 11.7 +/- 4.1 MBq at 36 to 45 mins postinjection by uPET analysis relative to control; type: ADME, organism-based; details: in vivo
Summary of the method: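 APP/PS1 (homozygous) Tg mice, 24.0 ± 0.4 months old (n = 7), and age-matched C57B6/J controls, 25 ± 2 months old (n = 3). Each mouse got a single bolus of 18F tracer: 11.7 ± 4.1 MBq for Tg, 11.5 ± 3.4 MBq for controls. Images are µPET frames summed over 36–45 min pi, with CT overlaid on an MRI template. Cortical and cerebellar VOI TACs and cortex/cerebellum ratios were derived.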

Cortex [14] = assay: Drug uptake in APP/PS1 Alzheimer's disease mouse brain cortex at 13.5 MBq at 45 mins postinjection by uPET/CT analysis relative to control; type: ADME, organism-based; details: in vivo, 0.75 h; summary of the method: as §2
[15] = Metabolic stability in Balb-C mouse blood at 21 to 32 MBq, iv after 10 mins by gamma counting; type: ADME, organism-based; details: read-out: Stability; summary of the method: as §3
[16] = Metabolic stability in Balb-C mouse blood at 21 to 32 MBq, iv after 30 mins by gamma counting; type: ADME, organism-based; details: read-out: Stability; summary of the method: as §3

Activity (Cortex [1]): Active
Structure (SMILES): CNc1ccc(-c2nc3ccc(O)cc3s2)cc1

Drug uptake (Brain [2]): Active
Drug uptake (Brain [3]): Active
Structure (SMILES): [11CH3]Nc1ccc(-c2nc3ccc(O)cc3s2)cc1 [PITTSBURGH COMPOUND B]

Ratio (Brain [4]): 1.3
Structure (SMILES): CC(=C(C#N)C#N)c1ccc2cc(N(C)CC[18F])ccc2c1

Activity (Cortex [5]): Active
Structure (SMILES): CNc1ccc(-c2cn3c(n2)sc2cc(OCCF)ccc23)cc1

Ratio (Brain [4]): 1.5
Structure (SMILES): CNc1ccc(/C=C/c2ccc(OCCOCCOCC[18F])cc2)cc1 [FLORBETABEN F18]

Drug uptake (Cortex [6]): Active
Drug uptake (Cortex [7]): Active
Structure (SMILES): [3H]Oc1ccc2nc(-c3ccc(NC)cc3)sc2c1

remaining at 10 min [8]: 92%
Ki [9]: 2.1 nM
Drug uptake (Brain [2]): Active
remaining at 0.5 h [10]: 88%
Ki [11]: 3.2 nM
Drug uptake (Cortex [12]): Active
Drug uptake (Brain [3]): Active
Drug uptake (Brain [13]): Active
Drug uptake (Cortex [14]): Active
remaining at 10 min [15]: 12%
remaining at 0.5 h [16]: 5%
Structure (SMILES): CNc1ccc(-c2cn3c(n2)sc2cc(OCC[18F])ccc23)cc1

Source: ChEMBL document CHEMBL2016463, “A Novel (18)F-Labeled Imidazo[2,1-b]benzothiazole (IBT) for High-Contrast PET Imaging of β-Amyloid Plaques” (ACS Med Chem Lett, 2011)
